Measured values pooled from the literature.
Lines come from different studies, so protocols differ.
Target: Adenosine receptor A1 (ADORA1, Homo sapiens, UniProt P30542)
Residues used in one study (P30542 1-326): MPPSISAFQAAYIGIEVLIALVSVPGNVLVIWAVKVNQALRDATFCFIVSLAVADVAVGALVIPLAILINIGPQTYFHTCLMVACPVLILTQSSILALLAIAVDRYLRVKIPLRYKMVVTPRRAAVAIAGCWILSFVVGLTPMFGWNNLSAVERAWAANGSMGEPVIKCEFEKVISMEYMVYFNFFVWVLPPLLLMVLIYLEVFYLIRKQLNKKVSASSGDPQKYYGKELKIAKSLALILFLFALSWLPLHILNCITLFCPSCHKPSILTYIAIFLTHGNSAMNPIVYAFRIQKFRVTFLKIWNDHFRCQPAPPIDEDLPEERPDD

O[C@@H]1[C@H](O)CO[C@H]1n1cnc2c(NCc3cccc(F)c3)ncnc21 — inhibition (ligand displacement; radioligand; 10 µM; cell membranes): 16%
CNC(=O)[C@@]12C[C@@H]1[C@@H](n1cnc3c(NC)nc(C#C[c-]4cccc4)nc31)[C@H](O)[C@@H]2O.[Fe+2].c1cc[cH-]c1 — inhibition (ligand displacement; radioligand; 10 µM; cell membranes): 25%
O=C(Nc1ccc(S(=O)(=O)N2CCC(Cl)CC2)cc1)c1ccc([N+](=O)[O-])o1 — inhibition (ligand displacement; radioligand; 10 µM): 12%
CNc1nc(Cl)nc2c1ncn2[C@@H]1OC[C@@H](O)[C@H]1O — inhibition (ligand displacement; radioligand; 10 µM; cell membranes): < 10%
O=C(c1ccc(Cl)cc1)N(Cc1ccccc1)C1CCCCC1 — inhibition (cell-free assay; 10 µM): 1.7%
Ic1cccc2cnccc12 — inhibition (ligand displacement; radioligand; 10 µM): -5%
Cn1c(=O)[nH]c2nc[nH]c2c1=O — inhibition (ligand displacement; radioligand; 30 µM; cell membranes): 78%
Oc1cccc(Nc2nc(-c3ccc(F)cc3F)cs2)c1 — inhibition (cell-free assay; 10 µM): 46.5%
O=C1N=C(N2CCCCN2)S/C1=C\c1ccc(F)cc1O — inhibition (ligand displacement; radioligand; 10 µM): < 10%
CNc1ncnc2c1ncn2[C@@H]1OC[C@@H](O)[C@H]1O — inhibition (ligand displacement; radioligand; 10 µM; cell membranes): < 10%
C=CN1CCCn2c1nc1c2c(=O)n(C)c(=O)n1C — inhibition (ligand displacement; radioligand; 10 µM; cell membranes): 21%
